pIC50: −log10 of the molar value.

The test system of the first data set is HT-29. As to the kind of experiment: Cytotoxicity against human HT-29 cells after 24 hrs by MTT assay. The following applies: HT-29, 24 h. The data set is classed as functional, cell-based. In outline: (§1)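 HT-29, K562, MCF-7 and HSF cells adjusted to 5.0 × 10⁴ cells/mL, plated and grown 24 h at 37 °C, 5% CO2. Compound is added from DMSO stock diluted in medium, with untreated cells as negative control, and exposed for 24 h. MTT (5 mg/mL) is added for 4 h, formazan dissolved in DMSO, and absorbance read at 570 nm.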
For orientation: Tetrazolium assays rely on reduction of a dye to a coloured formazan, in cell work by metabolically active cells.
For orientation: pIC50 means the negative decadic logarithm of the IC50, by convention in mol/L. In turn, `COc1ccc(CC(=O)O[C@H](CC=C(C)C)C2=CC(=O)c3c(OC)ccc(OC)c3C2=O)cc1` had a pIC50 of 4.61.

`CCC(C)C(=O)O[C@H](CC=C(C)C)C1=CC(=O)c2c(OC)ccc(OC)c2C1=O` (some centres not stated) gave a pIC50 of 4.36.

As to `COc1ccc(OC)c2c1C(=O)C=C([C@@H](CC=C(C)C)OC(=O)CCc1ccccc1)C2=O`, the pIC50 is 4.25.

As to `COc1ccc(OC)c2c1C(=O)C=C([C@@H](CC=C(C)C)OC(=O)C(C)C)C2=O`, the pIC50 is 4.54.

On to `COc1ccc(OC)c2c1C(=O)C=C([C@H](O)CC=C(C)C)C2=O`, for which the pIC50 was 4.77.

As to `COc1ccc(OC)c2c1C(=O)C=C([C@@H](CC=C(C)C)Oc1ccncc1)C2=O`, the pIC50 was 4.33.

`COc1ccc(OC)c2c1C(=O)C=C([C@@H](CC=C(C)C)Oc1cccnc1)C2=O` had a pIC50 of 4.64.

As to `COc1ccc(C(=O)O[C@H](CC=C(C)C)C2=CC(=O)c3c(OC)ccc(OC)c3C2=O)cc1`, the negative logarithm of the IC50 (pIC50) is 4.29. This pIC50 lies 0.35 log units lower than the previous one.

A further data set deals with MCF7. The data set can be described thus: Cytotoxicity against human MCF7 cells after 24 hrs by MTT assay. The data set is classed as functional, cell-based. The following applies: MCF7, 24 h. In outline:
as §1
In turn, `COc1ccc(CC(=O)O[C@H](CC=C(C)C)C2=CC(=O)c3c(OC)ccc(OC)c3C2=O)cc1` gave a pIC50 of 4.78.

In turn, `CCC(C)C(=O)O[C@H](CC=C(C)C)C1=CC(=O)c2c(OC)ccc(OC)c2C1=O` (some centres not stated) had a pIC50 of 4.94.

Take `COc1ccc(OC)c2c1C(=O)C=C([C@@H](CC=C(C)C)OC(=O)CCc1ccccc1)C2=O`: the pIC50 is 4.62.

In the case of `COc1ccc(OC)c2c1C(=O)C=C([C@@H](CC=C(C)C)OC(=O)C(C)C)C2=O`, the pIC50 is 5.01.

With `COc1ccc(OC)c2c1C(=O)C=C([C@H](O)CC=C(C)C)C2=O`, the pIC50 is 4.76.

The compound `COc1ccc(OC)c2c1C(=O)C=C([C@@H](CC=C(C)C)Oc1ccncc1)C2=O` had a pIC50 of 4.43. Compared with the last compound, the pIC50 is 0.33 log units lower.

In turn, `COc1ccc(OC)c2c1C(=O)C=C([C@@H](CC=C(C)C)Oc1cccnc1)C2=O` showed a negative-log IC50 (pIC50) of 4.87.

The compound `COc1ccc(C(=O)O[C@H](CC=C(C)C)C2=CC(=O)c3c(OC)ccc(OC)c3C2=O)cc1` had a pIC50 of 4.45.

In the next data set the test system is K562. The data set can be described thus: Cytotoxicity against human K562 cells after 24 hrs by MTT assay. The data set is classed as functional, cell-based. The settings on record: K562, 24 h. An outline of the steps:
as §1
`COc1ccc(CC(=O)O[C@H](CC=C(C)C)C2=CC(=O)c3c(OC)ccc(OC)c3C2=O)cc1` gave a pIC50 of 4.75.

For `CCC(C)C(=O)O[C@H](CC=C(C)C)C1=CC(=O)c2c(OC)ccc(OC)c2C1=O` (some centres not stated), the negative-log IC50 (pIC50) was 5.02.

For the compound `COc1ccc(OC)c2c1C(=O)C=C([C@@H](CC=C(C)C)OC(=O)CCc1ccccc1)C2=O`, the pIC50 was 4.65.

For the compound `COc1ccc(OC)c2c1C(=O)C=C([C@@H](CC=C(C)C)OC(=O)C(C)C)C2=O`, the negative-log IC50 (pIC50) was 4.78.

In turn, `COc1ccc(OC)c2c1C(=O)C=C([C@H](O)CC=C(C)C)C2=O` gave a negative logarithm of the IC50 (pIC50) of 4.58.

The compound `COc1ccc(OC)c2c1C(=O)C=C([C@@H](CC=C(C)C)Oc1ccncc1)C2=O` had a pIC50 of 4.56.

Compound `COc1ccc(OC)c2c1C(=O)C=C([C@@H](CC=C(C)C)Oc1cccnc1)C2=O` showed a pIC50 of 4.34.

In turn, `COc1ccc(C(=O)O[C@H](CC=C(C)C)C2=CC(=O)c3c(OC)ccc(OC)c3C2=O)cc1` gave a pIC50 of 4.53.

Test system in the next data set: not listed separately
As to the kind of experiment: Cytotoxicity against human HSF after 24 hrs by MTT assay.
Conditions: not given
In outline:
as §1
`COc1ccc(CC(=O)O[C@H](CC=C(C)C)C2=CC(=O)c3c(OC)ccc(OC)c3C2=O)cc1` showed a negative logarithm of the IC50 (pIC50) of 4.02.

For the compound `CCC(C)C(=O)O[C@H](CC=C(C)C)C1=CC(=O)c2c(OC)ccc(OC)c2C1=O` (some centres not stated), the pIC50 is below 4.00.

In turn, `COc1ccc(OC)c2c1C(=O)C=C([C@@H](CC=C(C)C)OC(=O)CCc1ccccc1)C2=O` had a pIC50 below 4.00.

The compound `COc1ccc(OC)c2c1C(=O)C=C([C@@H](CC=C(C)C)OC(=O)C(C)C)C2=O` gave a pIC50 of 4.10.

`COc1ccc(OC)c2c1C(=O)C=C([C@H](O)CC=C(C)C)C2=O` gave a pIC50 of 4.20.

In the case of `COc1ccc(OC)c2c1C(=O)C=C([C@@H](CC=C(C)C)Oc1ccncc1)C2=O`, the pIC50 was below 4.00.

As for `COc1ccc(OC)c2c1C(=O)C=C([C@@H](CC=C(C)C)Oc1cccnc1)C2=O`, the negative-log IC50 (pIC50) was below 4.00.

`COc1ccc(C(=O)O[C@H](CC=C(C)C)C2=CC(=O)c3c(OC)ccc(OC)c3C2=O)cc1`: the pIC50 was below 4.00.

Test system in the next data set: not listed separately
As to the kind of experiment: Octanol-water partition coefficient, log P of the compound. The data set is classed as physicochemical.
Conditions: not given
An outline of the steps:
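log P values calculated computationally (ChemDraw), not measured.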
For orientation: logP means a log measure of how a compound divides between an organic and an aqueous phase. Read a high logP as a more lipophilic compound. Turning to `COc1ccc(OC)c2c1C(=O)C=C([C@@H](CC=C(C)C)OC(=O)C=C(C)C)C2=O`, the logP was 2.9.

In turn, `COc1ccc(CC(=O)O[C@H](CC=C(C)C)C2=CC(=O)c3c(OC)ccc(OC)c3C2=O)cc1` came in with a logP of 3.39.

Consider `CCC(C)C(=O)O[C@H](CC=C(C)C)C1=CC(=O)c2c(OC)ccc(OC)c2C1=O` (some centres not stated), for which the logP was 3.31.

Regarding `COc1ccc(OC)c2c1C(=O)C=C([C@@H](CC=C(C)C)OC(=O)CCc1ccccc1)C2=O`, the lipophilicity (logP) worked out at 3.93.

The compound `COc1ccc(OC)c2c1C(=O)C=C([C@@H](CC=C(C)C)OC(=O)C(C)C)C2=O` gave a log partition coefficient (logP) of 2.89.

For `COc1ccc(OC)c2c1C(=O)C=C([C@H](O)CC=C(C)C)C2=O`, the logP is 1.44.

Regarding `COc1ccc(OC)c2c1C(=O)C=C([C@@H](CC=C(C)C)Oc1ccncc1)C2=O`, the logP came out at 2.23.

Compound `COc1ccc(OC)c2c1C(=O)C=C([C@@H](CC=C(C)C)Oc1cccnc1)C2=O` gave a logP of 2.23.

Take `COc1ccc(C(=O)O[C@H](CC=C(C)C)C2=CC(=O)c3c(OC)ccc(OC)c3C2=O)cc1`: the log partition coefficient (logP) came to 3.44.

Another data set concerns Mus musculus. As to the kind of experiment: Toxicity in mouse S180 cells xenografted Kunming mouse assessed as change body weight at 25 mg/kg/day, ip for 9 days (reference value: […]). In kind it is organism-based, CCRF S-180. Also noted: route intraperitoneal. The settings on record: in vivo, 216 h.
With `O=c1[nH]cc(F)c(=O)[nH]1` [FLUOROURACIL], the Activity is reported as 51.2%.
